ChEMBL document CHEMBL1146579, “Antifungal agents from the roots of Cudrania cochinchinensis against Candida, Cryptococcus, and Aspergillus species” (2003)
≈ marks a conversion by molar mass, not a printed value.

What was measured:
[1] = test system: Candida albicans; experiment: Antifungal activity against Candida albicans ATCC 90028 after 48 to 96 hrs by broth microdilution method; assay type: functional
Procedure, shortened: (§1)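 Broth microdilution followed NCCLS with slight modification, giving MIC. Compounds were dissolved in DMSO as a 12.8 mg/mL stock and diluted in RPMI-1640, with final solvent below 1%. Yeasts were kept on modified Sabouraud dextrose agar or potato dextrose agar slants, and filamentous fungi on potato dextrose agar.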

[2] = test system: Pichia kudriavzevii; experiment: Antifungal activity against Candida krusei ATCC 6258 after 48 to 96 hrs by broth microdilution method; assay type: functional; procedure, shortened: as §1
[3] = test system: Aspergillus fumigatus; experiment: Antifungal activity against Aspergillus fumigatus IFM 41236 after 48 to 96 hrs by broth microdilution method; assay type: functional; procedure, shortened: as §1
[4] = test system: Nakaseomyces glabratus; experiment: Antifungal activity against Candida glabrata ATCC 90030 after 48 to 96 hrs by broth microdilution method; assay type: functional; procedure, shortened: as §1
[5] = test system: Candida parapsilosis; experiment: Antifungal activity against Candida parapsilosis ATCC 22019 after 48 to 96 hrs by broth microdilution method; assay type: functional; details: Lodderomyces parapsilosis; procedure, shortened: as §1
[6] = test system: Cryptococcus neoformans; experiment: Antifungal activity against Cryptococcus neoformans ATCC 90112 after 48 to 96 hrs by broth microdilution method; assay type: functional
Procedure, shortened: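 Broth microdilution followed NCCLS with slight modification, giving MIC. Yeasts were kept on modified Sabouraud dextrose agar or potato dextrose agar slants, and filamentous fungi on potato dextrose agar.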

[7] = test system: Aspergillus nidulans; experiment: Antifungal activity against Aspergillus nidulans IFM 5396 after 48 to 96 hrs by broth microdilution method; assay type: functional; procedure, shortened: as §1
[8] = test system: Candida albicans; experiment: Antifungal activity against Candida albicans ATCC 90028 after 48 hrs by disk diffusion assay; assay type: functional
Procedure, shortened: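 Pure compounds were dissolved in MeOH at 10 mg/mL, about 0.4 mg absorbed per 8 mm paper disk, then air-dried. Plates of Yeast Morphology Agar were incubated 48 h at 30 °C, and the diameter of the inhibition zone was measured.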

[9] = test system: Aspergillus fumigatus; experiment: Antifungal activity against Aspergillus fumigatus IFM 41374 after 48 to 96 hrs by broth microdilution method; assay type: functional; procedure, shortened: as §1
[10] = test system: Candida albicans; experiment: microbe, parasite or virus in culture; details: ATCC 90028, 48 h, read-out: IZ

| SMILES | MIC [1] | MIC [2] | MIC [3] | MIC [4] | MIC [5] | MIC [6] | MIC [7] | inhibition zone (IZ) [8] | MIC [9] | zone of inhibition at 10 µg/mL [10] |
| --- | --- | --- | --- | --- | --- | --- | --- | --- | --- | --- |
| CC(C)=CCc1c(O)cccc1C(=O)c1c(O)cc(O)c2c1OC(C)(C)C=C2 [CUDRAPHENONE C] | 64 µg/mL (≈ 168 µM) | 64 µg/mL (≈ 168 µM) | 8 µg/mL (≈ 21 µM) | > 128 µg/mL | > 128 µg/mL | 16 µg/mL (≈ 42.1 µM) | 32 µg/mL (≈ 84.1 µM) | 10 mm | 16 µg/mL (≈ 42.1 µM) |  |
| CC(C)=CCc1c(O)cccc1C(=O)c1c(O)cc(O)c(CC=C(C)C)c1O [CUDRAPHENONE D] | 16 µg/mL (≈ 41.8 µM) | 8 µg/mL (≈ 20.9 µM) | 4 µg/mL (≈ 10.5 µM) | 32 µg/mL (≈ 83.7 µM) | 64 µg/mL (≈ 167 µM) | 2 µg/mL (≈ 5.23 µM) | 16 µg/mL (≈ 41.8 µM) | 11 mm | 8 µg/mL (≈ 20.9 µM) |  |
| C=CC(C)(C)c1c(O)cc2oc3c(O)c(O)ccc3c(=O)c2c1O [CUDRAXANTHONE S] | 16 µg/mL (≈ 48.7 µM) | > 128 µg/mL | 4 µg/mL (≈ 12.2 µM) | 4 µg/mL (≈ 12.2 µM) | > 128 µg/mL | 2 µg/mL (≈ 6.09 µM) | 4 µg/mL (≈ 12.2 µM) | 9 mm | 4 µg/mL (≈ 12.2 µM) |  |
| Clc1ccc(COC(Cn2ccnc2)c2ccc(Cl)cc2Cl)c(Cl)c1 (stereo not drawn) [MICONAZOLE] | 1 µg/mL (≈ 2.4 µM) | 1 µg/mL (≈ 2.4 µM) | 0.5 µg/mL (≈ 1.2 µM) | 0.5 µg/mL (≈ 1.2 µM) | 0.5 µg/mL (≈ 1.2 µM) | 0.064 µg/mL (≈ 0.154 µM) | 0.25 µg/mL (≈ 0.601 µM) | 14 mm | 0.5 µg/mL (≈ 1.2 µM) | 15 mm |
| CC(C)=CCc1c(O)cc(O)c2c1OC(c1ccc(O)cc1)CC2=O (stereo not drawn) [SOPHORAFLAVANONE B] | 64 µg/mL (≈ 188 µM) | 64 µg/mL (≈ 188 µM) | 16 µg/mL (≈ 47 µM) | > 128 µg/mL | > 128 µg/mL | 64 µg/mL (≈ 188 µM) | 128 µg/mL (≈ 376 µM) |  | > 128 µg/mL |  |
| CC1Oc2cc3oc4c(O)c(O)ccc4c(=O)c3c(O)c2C1(C)C (stereo not drawn) [TOXYLOXANTHONE C] | > 128 µg/mL | > 128 µg/mL | 8 µg/mL (≈ 24.4 µM) | 8 µg/mL (≈ 24.4 µM) | > 128 µg/mL | 8 µg/mL (≈ 24.4 µM) | 8 µg/mL (≈ 24.4 µM) | 9 mm | 8 µg/mL (≈ 24.4 µM) |  |
| CC(C)=CCc1c(O)cc2occ(-c3ccc(O)cc3)c(=O)c2c1O [WIGHTEONE] | 16 µg/mL (≈ 47.3 µM) | > 128 µg/mL | 2 µg/mL (≈ 5.91 µM) | > 128 µg/mL | > 128 µg/mL | 4 µg/mL (≈ 11.8 µM) | 2 µg/mL (≈ 5.91 µM) | 11 mm | 4 µg/mL (≈ 11.8 µM) |  |
